Assay results published in the array DNA melting data of Ke et al. (doi:10.1101/2024.01.08.574731).

Assays:
[1] = folding enthalpy; higher = less favourable; fluorescence melt of hairpins on a sequencing array, two-state fit; conditions: sodium 0.088 M
In short: (§1)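 On a sequenced MiSeq flow cell, library hairpins with annealed Cy3 and quencher oligos were imaged for Cy3 fluorescence in 2.5 °C steps up to 60 °C, in 50 mM Na-HEPES pH 8.0, 25 mM NaCl. Normalisation used pre-quench Cy3 and control constructs. Bootstrapped two-state fits gave melting temperature and folding enthalpy, combined by inverse variance across four replicates and with fitted temperatures raised by 9.35 °C to match UV melts.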

[2] = melting temperature; fluorescence melt of hairpins on a sequencing array, two-state fit, raised by 9.35 °C to match UV melts; conditions: sodium 0.088 M
In short: as §1

Sequence | folding enthalpy [1] | Tm [2]
GATCTTCCAAAGATC ((((((...)))))) | -27.4 kcal/mol | 43.2 °C
GATGTACGAAAGTATATC (((.(((....))).))) | -30.7 kcal/mol | 45.9 °C
GGACATCGAAAGATTCC (((.(((....)))))) | -26.4 kcal/mol | 38.6 °C
GGGAGCGGAAACGCTCTC (.(((((....))))).) | -14.5 kcal/mol | 58.4 °C
GAGCAACGAAAGTTTCTC (((.(((....))).))) | -26.3 kcal/mol | 37 °C
GATCTTGATAAAGATC ((((((....)))))) | -40.9 kcal/mol | 52.1 °C
GGCCTCGAAAGAGTTGCC ((((((....)))..))) | -17.2 kcal/mol | 45.5 °C
GCATACGAAAGTAACTGC ((((((....)))..))) | -13.6 kcal/mol | 31.1 °C
GCTCAAGGAAACTCGAGC ((((.((....)).)))) | -30.5 kcal/mol | 38.3 °C
GCATACGAAAGTACTGC ((((((....))).))) | -22.4 kcal/mol | 41.4 °C
GCACCCGAAAGGGAATGC ((((((....)))..))) | -20.1 kcal/mol | 45.3 °C
GCGCGTCGAAAGACCCGC (((.(((....))).))) | -37.3 kcal/mol | 55.8 °C
CTCCAGAAATGGAG (((((....))))) | -18.9 kcal/mol | 44.9 °C
GAGTCTGAAAAGACTC ((((((....)))))) | -38 kcal/mol | 59 °C
GTTGACGAAAGTCAAAC ((((((....))).))) | -13.9 kcal/mol | 51.3 °C
GATCGTGCATACGATC ((((((....)))))) | -37.7 kcal/mol | 60.5 °C
GTGGGTGCGAAAGCACAC (((..(((....)))))) | -17.5 kcal/mol | 64.2 °C
GGACACGAAAGTGCTTCC ((((((....)))..))) | -20.4 kcal/mol | 40.4 °C
GATCCCCGCGGGGATC ((((((....)))))) | -38.8 kcal/mol | 67.4 °C

Sequence | folding enthalpy [1] | Tm [2]
GAACGACGAAAGTCTTTC (((.(((....))).))) | -24.4 kcal/mol | 39.3 °C
GCCTGGCGAAAGCGAAGC ((.(.((....)).).)) | -7.77 kcal/mol | 31.9 °C
GCTCTGCGAAAGCGGTGC ((.(.((....)).).)) | -19 kcal/mol | 54.4 °C
GATCAGATTTCTGATC ((((((....)))))) | -41 kcal/mol | 52.9 °C
TGAGGGAAACCTCA (((((....))))) | -20.9 kcal/mol | 42.2 °C
GATCTGATGGCAGATC ((((((....)))))) | -36.5 kcal/mol | 47.7 °C
GAGTGCGAAAGCAACTC ((((((....))).))) | -18.8 kcal/mol | 59 °C
GCCCTGCGAAAGCGAGGC (((..((....))..))) | -11.5 kcal/mol | 54.2 °C
GCCAACGAAAGTTCGGGC ((((((....)))..))) | -30 kcal/mol | 43.8 °C
GCTACGCGAAAGCGTTGC ((.((((....)))).)) | -27.2 kcal/mol | 65 °C
GATCATCACATGATC ((((((...)))))) | -36.7 kcal/mol | 49.1 °C
GATCTGAAGACAGATC ((((((....)))))) | -27.7 kcal/mol | 44.8 °C
GTGGTCTCGAAAGAGCAC (((..(((....)))))) | -25.9 kcal/mol | 48.8 °C
GCCCTAGGAAACTGGGGC ((((.((....)).)))) | -33.7 kcal/mol | 55.4 °C
GTCTTCCCGAAAGGGGAC (((..(((....)))))) | -12.5 kcal/mol | 35.9 °C
GATCACCAAGGTGATC ((((((....)))))) | -43.3 kcal/mol | 60 °C
GGGTCAGGAAACCGACCC (((((.(....).))))) | -37.3 kcal/mol | 52.7 °C
GAGGAGGGAAACCCCCTC ((((.((....)).)))) | -26 kcal/mol | 46.5 °C
GGAACTGGAAACGGTTCC (((((.(....).))))) | -34.9 kcal/mol | 51 °C
